Assay results taken from ChEMBL document CHEMBL1150222, “Benzophenones and xanthones with isoprenoid groups from Cudrania cochinchinensis” (J Nat Prod, 2001).

Legend:
[1] = Cytotoxicity against HGF cells; assay type: cell-based; conditions: human
Outline: (§1)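 Human oral squamous carcinoma HSC-2 cells and normal human gingival fibroblasts (HGF) were incubated 24 h with compound added in EtOH (final EtOH in medium below 1%). Viable cells were read as A540 against untreated controls. CC50 is reported in mM as the mean of duplicate determinations.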

HSC-2 [2] = assay: Selectivity ratio CC50 for HGF to CC50 for human HSC-2 cells
HSC-2 [3] = assay: Cytotoxicity against human HSC2 cells; assay type: functional; outline: as §1

SMILES	CC50 [1] [µM]	Ratio (HSC-2 [2])	CC50 (HSC-2 [3]) [µM]
CC1(C)C=Cc2c(cc3oc4c(O)cccc4c(=O)c3c2O)O1	> 650	>1.4	480
CC(C)=CCc1c(O)cc2oc3ccc(O)cc3c(=O)c2c1O	> 640	–	> 640
COc1cc(-c2coc3cc(O)cc(O)c3c2=O)ccc1O [3'-O-METHYLOROBOL]	> 670	>4.2	160
CC1(C)C=Cc2c(cc3occ(-c4ccc(O)cc4)c(=O)c3c2O)O1 [ALPINUMISOFLAVONE]	> 600	>1.5	400
C=CC(C)(C)c1c(O)cc2oc3c(O)c(O)cc(CC=C(C)C)c3c(=O)c2c1O [ALVAXANTHONE]	25	1.1	22
COc1c2ccoc2cc2oc(=O)ccc12 [BERGAPTEN]	> 930	>1.3	720
COc1cc(O)c(C(=O)c2cccc(O)c2CC=C(C)C)c(O)c1 [CUDRANONE]	> 610	>1.5	400
CC(C)=CCc1c(O)cccc1C(=O)c1cc2c(cc1O)OC(C)(C)C=C2 [CUDRAPHENONE A]	430	2.5	170
CC(C)=CCc1cc(C(=O)c2cccc(O)c2CC=C(C)C)c(O)cc1O [CUDRAPHENONE B]	90	2.5	36
CC(C)=CCc1c(O)cccc1C(=O)c1c(O)cc(O)c2c1OC(C)(C)C=C2 [CUDRAPHENONE C]	190	2.1	92
CC(C)=CCc1c(O)cccc1C(=O)c1c(O)cc(O)c(CC=C(C)C)c1O [CUDRAPHENONE D]	190	3.7	52
CC1Oc2cc3oc4c(O)c5c(cc4c(=O)c3c(O)c2C1(C)C)C=CC(C)(C)O5 (centres undefined) [GERONTOXANTHONE A]	> 510	–	> 510
C=CC(C)(C)c1c(O)cc2oc3c(O)c4c(cc3c(=O)c2c1O)C=CC(C)(C)O4 [GERONTOXANTHONE B]	> 510	>1.3	390
CC(C)=CCc1cc2c(=O)c3c(O)c4c(cc3oc2c(O)c1O)OC(C)C4(C)C (centres undefined) [GERONTOXANTHONE G]	> 510	–	> 510
CC(C)=CCc1c(O)cc(O)c2c(=O)c3c(CC=C(C)C)c(O)ccc3oc12 [GERONTOXANTHONE H]	200	1.7	120
C=CC(C)(C)c1c(O)c(CC=C(C)C)c(O)c2c(=O)c3ccc(O)c(O)c3oc12 [GERONTOXANTHONE I]	> 510	>1.1	430
C=CC(C)(C)c1c(O)cc2oc3c(O)c(O)c(CC=C(C)C)cc3c(=O)c2c1O [ISOALVAXANTHONE]	58	1.6	35
C=CC(C)(C)c1c2c(c(O)c3c(=O)c4ccc(O)c(O)c4oc13)C=CC(C)(C)O2 [MACLURAXANTHONE]	> 510	–	> 510
O=C1C[C@@H](c2ccc(O)cc2)Oc2cc(O)cc(O)c21 [NARINGENIN]	> 740	>1.3	550
CC(C)=CCc1c(O)cc(O)c2c1OC(c1ccc(O)cc1)CC2=O (centres undefined) [SOPHORAFLAVANONE B]	190	1.5	130
CC(C)=CCc1c(O)cc2occ(-c3ccc(O)cc3)c(=O)c2c1O [WIGHTEONE]	250	2.1	120
